The source of these data is ChEMBL document CHEMBL5335790, “Design, synthesis and biological evaluation of novel 2,4-thiazolidinedione derivatives able to target the human BAG3 protein” (Eur J Med Chem, 2023).

Data set [1] deals with T1, BAG family molecular chaperone regulator 3 (Homo sapiens, UniProt O95817). The experiment in a line: Binding affinity to CM4 sensorchip immobilized glycosylated C-terminal His tagged human BAG3 transfected in HEK293T cells assessed as dissociation constant by SPR analysis. Put shortly: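 SPR single-cycle kinetics on CM4-immobilized HEK-293T-expressed BAG3-His. Increasing compound concentrations in PBS with 5% DMSO and 0.05% P20 were injected at 30 µL/min without regeneration between injections, with blank subtraction. Kd from steady-state analysis, reported as mean ± SEM and compared by Student t-test.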
Background: In SPR one partner is held on a chip, and binding of the other changes the refractive index at the surface.

The target in data set [2] is T1, BAG family molecular chaperone regulator 3. The experiment in a line: Binding affinity to C-terminal His tagged human BAG3 transfected in HEK293T cells assessed as intermolecular nuclear overhauser effect mediated protein magnetization at 125 uM by waterLOGSY experiment. It is filed as cell-based. In outline:
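Ligand-observed NMR in 50 mM sodium phosphate pH 7.8, 150 mM NaCl, 0.04% NaN3, 1.3% DMSO-d6, 5% D2O. Compound at 125 µM with 5 µM BAG3-His (HEK-293T expressed, purified by IMAC and SEC), each also run without protein. WaterLOGSY used 240 scans, 1.5 s mixing and water inversion at 4.7 ppm. STD used 256 scans with protein saturation at 0.4 ppm.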

A further data set relates to HD-MB03. The experiment in a line: Antiproliferative activity against human HD-MB03 cells assessed as cell growth inhibition incubated for 72 hrs by resazurin dye based analysis. In kind it is functional. Put shortly: (§1)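 Cells seeded at 2000/well, treated 24 h later with compounds in a 6-point 2-fold dose series, duplicate wells, two independent experiments. After 72 h, resazurin was added at 44 µM final for 3 h at 37 °C and fluorescence was read at 590 nm. Viability was normalized to 1 µM bortezomib (positive) and 0.5% DMSO (negative) controls. GI50 is the mean ± SEM of dose-response curves.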
Background: The colour change of resazurin is a common sign of viable cells or microbes.

The test system of a further data set is RS4-11. The data set can be described thus: Antiproliferative activity against human RS4-11 cells assessed as cell growth inhibition incubated for 72 hrs by resazurin dye based analysis. In kind it is functional. Put shortly:
as §1

The test system of a further data set is A549. The experiment in a line: Antiproliferative activity against human A549 cells assessed as cell growth inhibition incubated for 72 hrs by resazurin dye based analysis. It is filed as functional. In outline:
as §1

Data set [3] can be described thus: Cytotoxicity against resting human PBMC cells assessed as cell growth inhibition incubated for 72 hrs by MTT assay. It is filed as toxicity, cell-based. A general note: Tetrazolium assays rely on reduction of a dye to a coloured formazan, in cell work by metabolically active cells.
Data set [4] can be described thus: Cytotoxicity against PHA stimulated human PBMC cells assessed as cell growth inhibition incubated for 72 hrs by MTT assay. It is filed as toxicity, cell-based.
For data set [5], the target named is T1, BAG family molecular chaperone regulator 3. The data set can be described thus: Binding affinity to CM4 sensorchip immobilized C-terminal His tagged human BAG3 transfected in HEK293T cells assessed as binding capacity at 50 uM by SPR analysis. In outline:
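SPR screen on BAG3-His amine-coupled to a CM4 chip at 60 µg/mL in pH 2.8 acetate. Compound at 50 µM in PBS with 5% DMSO and 0.05% P20 was injected for 90 s at 30 µL/min, then washed. Chip regenerated with 10 mM glycine pH 3. Bound RU read at equilibrium against a void flow cell; 3–10 repeats, mean ± SEM.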

Active and inactive are the calls of the source. No cut-off for these calls is given here. Some results are limits rather than exact numbers.

T1 sequence (O95817 whole entry): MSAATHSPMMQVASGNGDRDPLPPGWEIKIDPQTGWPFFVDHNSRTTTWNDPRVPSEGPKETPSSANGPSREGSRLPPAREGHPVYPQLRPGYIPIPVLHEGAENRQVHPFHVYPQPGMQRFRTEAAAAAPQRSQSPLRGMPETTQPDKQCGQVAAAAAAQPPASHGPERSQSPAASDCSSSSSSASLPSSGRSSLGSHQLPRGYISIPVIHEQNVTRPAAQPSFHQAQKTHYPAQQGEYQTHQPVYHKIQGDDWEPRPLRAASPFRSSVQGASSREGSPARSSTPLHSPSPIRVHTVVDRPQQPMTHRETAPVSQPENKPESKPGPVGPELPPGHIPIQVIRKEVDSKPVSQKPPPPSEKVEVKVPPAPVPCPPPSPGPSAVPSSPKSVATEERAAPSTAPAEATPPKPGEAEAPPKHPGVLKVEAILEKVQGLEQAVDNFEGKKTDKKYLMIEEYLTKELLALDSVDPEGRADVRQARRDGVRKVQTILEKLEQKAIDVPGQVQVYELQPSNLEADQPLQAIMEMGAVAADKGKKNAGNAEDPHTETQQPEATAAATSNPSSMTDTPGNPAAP

In the case of `CCOC(=O)CN1C(=O)S/C(=C\c2ccc(O)c(O)c2)C1=O`, in data set [1], the Kd (commonly the equilibrium constant for the complex coming apart) was 233 µM. For the same compound, in data set [2], the outcome was Active. Moreover, the GI50 – broadly, the concentration giving 50% growth inhibition – is 14.8 µM in the data set with HD-MB03, 6.4 µM with RS4-11 and 42.5 µM in the data set on A549. For the same compound, the GI50 at 72 h in data set [3] and in data set [4] was more than 100 µM each time.
In the case of `CCOC(=O)C(C1CC1)N1C(=O)S/C(=C\c2ccc(O)c(O)c2)C1=O` (racemic), in data set [5], the Activity was more than 5 RU. Moreover, the Kd in data set [1] stood at 204 µM. In addition, the GI50 in the data set on HD-MB03 is 15.5 µM; with RS4-11 it was 6.83 µM; in the data set on A549, 28.1 µM.
For the compound `CCOC(=O)C(c1ccccc1)N1C(=O)S/C(=C\c2ccc(O)c(O)c2)C1=O` (racemic), the Activity in data set [5] is more than 5 RU. For the same compound, the Kd in data set [1] is 366 µM. The GI50 in the data set on HD-MB03 was 17.6 µM; in the data set with RS4-11, 9.53 µM; in the data set on A549, 33.3 µM.
As for `CC(C(=O)N1CCCCC1)N1C(=O)S/C(=C\c2ccc(O)c(O)c2)C1=O` (racemic), the Activity in data set [5] was more than 5 RU. In addition, the Kd in data set [1] is 150 µM. Moreover, the results for the GI50 with HD-MB03, in the data set with RS4-11 and in the data set with A549 were 13.9 µM, 8.6 µM and 29.4 µM, respectively.
For `CCOC(=O)C(C)N1C(=O)S/C(=C\c2ccc(O)c(O)c2)C1=O` (racemic) the same measures were more than 5 RU, 286 µM, 25.3 µM, 5.1 µM and 32.5 µM.
For `CCOC(=O)C(C)N1C(=O)S/C(=C\c2ccc3[nH]cnc3c2)C1=O` (racemic) the same measures were more than 5 RU, 198 µM, 42.5 µM, more than 100 µM and more than 100 µM.
